Experimental data: the RNAGym collection of RNA variant scans (doi:10.1126/science.aae0568)
This sample holds only a part of the variants without activity.

B1: tRNA (parent)
chain: GUUCCGUUGGCGUAAUGGUAACGCGUCUCCCUCCUAAGGAGAAGACUGCGGGUUCGAGUCCCGUACGGAACG

Variants of: B1
Test: yeast fitness relative to wild type (ratio to wild type); higher = fitter; tRNA-Arg(CCU), competitive growth, 37 C, YPD
Procedure, shortened: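 The tRNA-Arg(CCU) gene variants were made by chemical synthesis with a 3% per-site mutation rate at 69 sites and inserted at the native genomic locus of Saccharomyces cerevisiae. After pooling, the strains were competed in YPD at 37°C for 24 hours in six parallel replicates. Gene amplicons from the start population and each end population were read by 100-nucleotide paired-end sequencing, and Darwinian fitness relative to wild type was taken from genotype frequency changes. Genotypes needed ≥ 100 starting reads, and estimates < 0.5 were set to 0.5.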

Variant	yeast fitness
GUUCCGUUGGCGUAAUGGUAACGCGUCUCCCUCCUAAGGAGAAGACUGCGGGUUCGAGUCCCCUACGGCACG [G63C A69C]	0.629
GUUCCGUUGCCGUAAUGGUAACGCCUCUCCCUCCUAAGGAGAAGACUGCGGGUUCGAGUCCCGUACGGAACG [G10C G25C]	0.615
GUUCCGAUGACGUAAUGGUAACGCGUCUCCCUACUCAGGAGAAGACUGCGGGUUCGAGUCCCGUACGGUACG [U7A G10A C33A A36C A69U]	≤ 0.5
GUUCUGUUGGCGUAUUGGUAACGCGUCUCCCUCCUAAGAAGAAGACUGCGGGAUCGAGUCCCGUACGCAACG [C5U A15U G39A U53A G68C]	≤ 0.5
GUUCCGCUGGCGUAAUGGUAGCGCGUCUCCCUCCUAAGGACAAGACUGCGGGCUCGAGUCCCGAACGGAACG [U7C A21G G41C U53C U64A]	≤ 0.5
GUUCCGUUGGCGUAAUGGAAACGUGUCUCCCUCCUAAAGAGAAGACUGCGGGUCCGAGUCCUGUAAGGAACG [U19A C24U G38A U54C C62U C66A]	≤ 0.5
GUUCCGUUGGCGUAAUGGUAACGCGUCUCCCUCCUACGGAGAAGACCGCGAGUUCGAGUCCCGUACGGAACG [A37C U47C G51A]	≤ 0.5
GUUCGGUUGGCGUAAUGGUAACGCGUCUCCCUACUACGGAGAAGACUGCGGGUUCGAGUCUAGUACGGAACG [C5G C33A A37C C61U C62A]	≤ 0.5
GUUCCGUUGGCGUAAUGGUAACGCGUCUCUCUCCUAAGCAGAAGACUGCGGGUUCGAGUUCCGUACGGAACG [C30U G39C C60U]	≤ 0.5
GUUCCGUUGGCAUAAAGGUAACGCGUCUCCCUCCUAAGCAGAAGACUGCGGGUCUGAGUCCCGUACGGAACG [G12A U16A G39C U54C C55U]	≤ 0.5
GGUCCGUUGGCGUAAUGGUAACGCAUCUCCCUCCUAAGGAGAAGACUGCGGGAUCGAGUCCCGUACGGAACG [U2G G25A U53A]	≤ 0.5
GUUCAGUUGGCGAAAUGGUAACGCGUCUCUCUCCUAAGGAGAAGCCUGCGGGUUCGAGUCCCGUACGGAACG [C5A U13A C30U A45C]	≤ 0.5
GUUCCGUUGGCGUAAUGGUAACGUGUCUCCCUCCUAAGGAGAAGACUGUGGGUUCCAGUCCCGUACGGAACG [C24U C49U G56C]	0.542
GUCCCGUUGGCGUAAUGGUAACGCGUCUCUCUCCUAGGGAGAAGACUGCGGGUUCGAGUCACGUACGGAACG [U3C C30U A37G C61A]	≤ 0.5
GUUACGAUGGCGUAAUGGUAACGCGUCUCCCUCCCAAGGAGAAGACUGCGGGUUCGAGUCCCGUACGGAACG [C4A U7A U35C]	≤ 0.5
GUUCCGUUGGUGUAAUGGUAGCGCGUCUCCCUCCUAAGGAGAAGACUGCGGGUUCGAGUCCCGUACGGACCG [C11U A21G A70C]	0.818
GUUCCGUCGGCGUAAUGGUAACGCGUAUCCCUCCUAAGGGGAAGAGUGCGGGUUCGAGUCCGGUACGGAACG [U8C C27A A40G C46G C62G]	≤ 0.5
GUUCCGUUGGCGUAAUGGUAGCGCAUCUCCCUCCUAAGGAGAAGACUGCGGGUUCGAGUCCCGUACGGAACG [A21G G25A]	1.12
GUUCCGUUGCCGUAUUGGUAACGCGUCUGCCUCCUAAGGAGAAGAUUGCGCGUUCGAGUCCCGUGCGGAACG [G10C A15U C29G C46U G51C A65G]	≤ 0.5

Variant	yeast fitness
GUUCUGUUGGCGUAAUGGUAACGCGUGUCCCUCCUAAAGAGAAGACUGCGGGUUCGAGUCCCGUACGGCACG [C5U C27G G38A A69C]	≤ 0.5
GUUCCGUUGGCGUCAUGCUAACGCGUCUCCCUCCUAAGGAGAAGACUGCGGGUUCGAGUCCCGUACGGAACG [A14C G18C]	0.542
GUUCUGUUGGCGUAAUGGUAACGCGUCUCCCUCCUAGGGCGAAGACAGCGGGUUCGAGUCCCGUACGGAACG [C5U A37G A40C U47A]	≤ 0.5
GUUCCGUUGGCGUAAUGGUAACGCGUCUCCCUCCUAAGGAGAUGACUACGGGUUCGAGUCGCGUACGGACCG [A43U G48A C61G A70C]	≤ 0.5
GUUCCGUUGGCGUAAUGGUAACGCGUCUCCCUCCUAAGGAGAAGACUGCGGGUUGGAGUCCCCUACGGAACG [C55G G63C]	0.636
GUUCCGUUGGCGUAAUGGUAUCGCGUCUCCCUCCUAAGGAGAAGUCUGCGAGUUGGAGUCCCGUCCGGAACG [A21U A45U G51A C55G A65C]	≤ 0.5
GUUCCGUUGGCGUAAUGGUAACGCGUCUCCCUCCUAGGGAGUAGACUCUGGGUUCGAGUCCCGUGCGGAACG [A37G A42U G48C C49U A65G]	≤ 0.5
GUUCCGUUGGCGUAAUGGUAUCGCAUCUCCCUCCUAAGGAGAAGACUGCGAGUUCGAGUACCGUACGGAACG [A21U G25A G51A C60A]	≤ 0.5
GUUCCGUUGGCGUAAUGGUAACGCGUCUCCCUCCUAAGGAGAAGUCUGCGGGUUCGAGUCCUGUAUGGAACG [A45U C62U C66U]	0.704
GUUCGGUUGGCGUAAUGGUAACGCAUCUCCCUCCUAAGGAGAAGACUGCGGGUUCGAGUCCCGUACGGACCG [C5G G25A A70C]	0.758
GUUCCGUUGGCGUAAUGGUAACGCGUCUCCCGCCUAAGGAGAAGAAUGCGGGUUCGAGUCCCGUAUGGAACG [U32G C46A C66U]	0.538
GUUCCGGUGCCGUAAUGGUAACGCGUCUCCCUCCUAAGGAGAAGACUGCGGGUUCGAGUCCCGUACGGAACG [U7G G10C]	0.709
GUUCCGUUGGCGUAAUGGUAACGCGUCUCCCUCCUAAGUAGAAGGCUGCCGGUACGAGUCCCGUACAGAACG [G39U A45G G50C U54A G67A]	0.673
GGUCCGUUGCCGUAAUGGUAACGCGUCUCCCUCCUAAGGAGAAGACUGCGGGUUCGAGUCCCGUACGGAACG [U2G G10C]	0.527
GUUCCGUUGGCGUCAUGGUAACGUGUCUCCCUCCUAAGGAGAAGACUGCGGGUUCGAGUCCCGUACGGAACG [A14C C24U]	0.666
GUUCCGUUGGCGUAAUGGUAACGCGUCUCCCUCCUAAGGAGAAGACUGCGGGUUCGAGUCGCGUACGGAUCG [C61G A70U]	0.772
GUUCUGUUGGCGUAAUGGUAUCGCGUCUCCCUUCUAAGGAGAAGACUGCAGGUUCGAGUCCCGUACGGAACG [C5U A21U C33U G50A]	0.65
GUUCCGUUGGUGUAAUGGUAACGGGUGUCCCUCCUAAGGAGAAGACUGCGGGUUCGAGUCCCGUUCGGAACG [C11U C24G C27G A65U]	0.576
GUUCCGUUGGCGUAAUGGUAAUGCGUCUCCCUCCUAAGGAGAAGACUACGGGUUUGAGUCCCGUACGGAACG [C22U G48A C55U]	0.599
